Assay outcomes from PubChem.
EP2 antag: blocks the human prostaglandin E2 receptor EP2 | hit rate 0.52% among 260,000 | P43116 | C6 glioma cells expressing human EP2, cAMP TR-FRET; cells stimulated with saturating PGE2 | inhibition, % at 25 µM;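 active = percent inhibition above 40 after rounding to a whole number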;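 note: rat C6 glioma host cells with rolipram phosphodiesterase inhibitor present; the protocol text gives 20 µM as final concentration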
OX1R antag-1: blocks the human orexin 1 receptor; inhibition, % at 5 µM; AID 434989; O43613; hit rate 0.43% among 330,000; CHO/OX1R cells, Fluo-8 calcium fluorescence, orexin A;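 active = inhibition above its plate's threshold, mean inhibition of all tested compounds on the plate plus 3 SD, cut at about 37% in these data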
OX1R antag-2: OX1R (human) antagonism | hit rate 1.8% among 330,000 | AID 485270 | OX1R-expressing cells, FRET antagonist read-out | O43613 | inhibition, % at 6.6 µM; in the data active = inhibition mostly above about 38%, no sharp cut-off; inactive = mostly below about 40%
CHO parental Ca: counter-screen: ATP calcium response change in parental CHO cells; parental CHO-K1, ATP-induced calcium, Fluo-8 fluorescence; inhibition, % at 5.6 µM; hit rate 0.63% among 330,000; AID 463079;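 active = inhibition above that plate's mean sample inhibition plus 3 SD, cut at about 26% in these data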
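Material: parental CHO cells / Compound: single nominal dose of 5.6 µM per compound / Signal: Fluo-8 fluorescence / Replicates: singlicate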
EP2 mod: modulators of human EP2 prostaglandin E2 receptor | induction, % at 25 µM | hit rate 0.83% among 260,000 | EP2-expressing cells, cAMP HTRF FRET, PGE2 co-stimulation;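 active = compounds whose cAMP rise, as percent of the full-agonist control response, exceeds 60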;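 note: rat C6 glioma line stably carrying human EP2 under a CMV promoter; the protocol text gives 20 µM as final concentration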
GPR7 antagonist: human neuropeptides B/W receptor 1 antagonism; GPR7-expressing cells, fluorescence antagonist assay; inhibition, % at 4.4 µM; hit rate 1.1% among 290,000; AID 1861; in the data active = inhibition above about 16%, passing the limit was not always enough;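 note: cells stimulated with the agonist NPW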
Target sequence (P48145 whole entry, looked up): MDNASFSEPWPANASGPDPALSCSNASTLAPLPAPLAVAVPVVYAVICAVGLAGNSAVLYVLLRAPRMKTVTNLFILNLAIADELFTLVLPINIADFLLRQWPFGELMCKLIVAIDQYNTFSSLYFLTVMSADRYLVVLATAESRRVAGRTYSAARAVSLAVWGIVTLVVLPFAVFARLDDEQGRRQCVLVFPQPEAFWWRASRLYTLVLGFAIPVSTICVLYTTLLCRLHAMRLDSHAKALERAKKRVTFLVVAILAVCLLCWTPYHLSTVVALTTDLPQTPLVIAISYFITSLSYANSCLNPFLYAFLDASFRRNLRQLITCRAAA
A number is an active result; – = inactive; · = not tested or not shown. Sampled rows, rich in hits. Any-hit rate of the full collection: about 3.7%.

SMILES | EP2 antag | OX1R antag-1 | OX1R antag-2 | CHO parental Ca | EP2 mod | GPR7 antagonist
O=c1c2cc(F)ccc2sn1-c1ccc(F)cc1 | · | – | 32 | – | · | ·
CCCN=C1N(CC)C[C@@H]2[C@@H]3C(=O)N(C)C(=O)[C@@H]3[C@](Cc3ccccc3)(C(=O)OC)N12 | · | – | – | – | · | ·
CCCCOCCCNc1ncnc2c1[nH]c1ccccc12 | – | – | 52 | 43 | – | –
COc1ccc(C)cc1NC(=O)c1ccccc1NS(=O)(=O)c1cccc2cccnc12 | – | – | 69.8 | – | – | –
COc1ccc(C2C3=C(CC(c4ccco4)CC3=O)Nc3ccccc3N2C(C)=O)cc1 (centres undefined) | – | – | – | – | – | –
COCCNC(=O)/C(C#N)=C1\N=C(NC(=O)c2cccs2)c2ccccc21 | · | – | 42 | – | · | –
CCOc1ccc2[nH]c(=O)c(C(c3nnnn3C3CCCC3)N3CCCc4ccccc43)cc2c1 (centres undefined) | – | · | · | · | 74 | ·
CN1c2ccccc2C(C)(C)[C@]12C=Cc1cc(O)ccc1O2 | – | – | – | 48 | – | –
CSc1ccc(Cl)c(C(=O)NCCOc2cc(C)ccc2C(C)C)c1 | – | 46.5 | – | 53.1 | – | –
CCOC(=O)/C(=C\c1cn(C)c2ccccc12)[N+](=O)[O-] | 42 | – | – | – | – | –
Cc1nn(Cc2ccc(Cl)c(Cl)c2)c(C)c1NC(=O)c1cc(CC(C)C)on1 | – | – | – | 33 | – | –
CC(=O)N(C)C1=C(N2CCOCC2)C(=O)c2ccccc2C1=O | – | – | 73.2 | – | – | –
COc1ccc(CC(=O)NNC(=O)COc2ccc3ccccc3c2)cc1 | 103 | – | – | – | – | –
CCOC(=O)N1CCN(c2nc(-c3cccs3)nc3ccccc23)CC1 | · | – | 74 | – | · | –
O=C(O)C[C@H]1OCC=C2C[N+]3([O-])CC[C@@]45c6ccccc6N[C@@H]4[C@@H]1[C@@H]2C[C@H]53 (some centres undefined) | 54.4 | · | · | · | – | ·
O=C(NC(=S)Nc1ccc(F)c(Cl)c1)C1CC1 | · | – | – | – | · | –
CCOc1cc(/C=C2/SC(=S)NC2=O)ccc1OC(=O)c1ccco1 | – | – | – | – | – | –
CCCCn1c(N)c(Br)c(=O)[nH]c1=O | – | – | – | – | – | –
CCc1ccc(OCC(=O)NNC(=O)c2cc3ccccc3o2)cc1 | – | – | – | 53 | – | –
O=C(c1ccc2c3c(cccc13)CC2)C1CCCN(Cc2ccc(OCCO)cc2)C1 (centres undefined) | – | – | – | – | – | –
Cc1ccccc1Sc1ccc([N+](=O)[O-])cn1 | · | – | – | – | · | ·
COc1ccc([C@H]2[C@H](C(=O)C(C)(C)C)N3N=Cc4ccccc4C3[C@]23N=C(c2ccccc2)OC3=O)cc1OC (some centres undefined) | · | – | – | – | – | –
CN(Cc1ccccc1)Cc1nc2c(c(=O)n(C)c(=O)n2C)n1CCCc1ccccc1 | – | – | – | – | – | –
CC(C)=CCc1c(O)c(CC=C(C)C)c2c(c1O)-c1cc(O)c(O)cc1CC2 | 54 | – | – | – | · | ·
C=CCOc1nc(-c2ccccc2Cl)nc2ccccc12 | – | – | – | – | 63 | –
SMILES | EP2 antag | OX1R antag-1 | OX1R antag-2 | CHO parental Ca | EP2 mod | GPR7 antagonist
Cc1ccccc1C(=O)Nc1ccnn1C1CCN(Cc2cccnc2)CC1 | · | – | – | – | · | –
COc1ccc(-c2csc(NC(=O)c3ccccc3NS(=O)(=O)c3ccc(C)cc3)n2)cc1 | – | – | 43 | – | – | 27
Cc1ccc(S(=O)(=O)NCCC(c2ccccc2)c2ccco2)cc1 (centres undefined) | – | – | – | – | 64 | –
Cc1cc(C)n2nc(C(=O)N/N=C/c3cccs3)nc2n1 | – | – | 35 | – | – | –
[O-][N+]1=c2ccc(Nc3ccccc3)cc2=NC12CCCCC2 | – | – | 47 | – | – | –
COc1ccc(CCNC(=O)c2ccc(Cl)cc2Cl)cc1 | – | – | – | – | – | –
Clc1ccc(Cl)c(OCCCCNCc2ccccc2)c1 | – | – | – | – | – | –
Fc1ccc(NC(=S)NC2CCN(Cc3ccccc3)CC2)cc1 | – | – | – | – | – | –
CC(=O)N1C(C(=O)O)Cc2c([nH]c3ccccc23)C1(C)C (centres undefined) | – | – | – | – | – | –
CCCSc1nc2sc3c(c2c(=O)n1C)CCCC3 | – | · | · | · | 65.1 | ·
COC(=O)CNc1n[nH]c(=S)[nH]c1=O | 86 | – | – | – | – | –
CN(C)S(=O)(=O)N1CCN(S(=O)(=O)c2ccc3ccccc3c2)CC1 | – | – | – | – | – | –
CC(=O)c1ccc(NC(=O)CCCC(=O)c2ccccc2)cc1 | · | – | – | – | · | –
COc1ccc(OC)c(Nc2cc3ccccc3c(=O)[nH]2)c1 | – | – | 68 | – | · | ·
COc1ccc(C(NC(=O)CN2C(=O)NC3(CCc4ccccc43)C2=O)c2ccccc2)cc1 (centres undefined) | · | – | – | – | · | ·
Cc1cc2cc(C(c3nnnn3C3CCCCC3)N3CCc4ccccc43)c(=O)[nH]c2cc1C (centres undefined) | – | · | · | · | 76 | ·
CC1CCN(CCOc2cc(Cl)ccc2Cl)CC1 | – | – | – | – | – | –
Cc1ccc(NC(=O)c2sccc2SCc2cccc(C(F)(F)F)c2)cc1 | – | – | – | – | – | –
O=C(c1ccc(S(=O)(=O)N2CCCC2)cc1)N(c1ccccc1)C1C=CS(=O)(=O)C1 (centres undefined) | · | – | – | – | · | –
O=C(O)c1ccccc1-c1ccccc1C(=O)Nc1ccc2c(c1)Cc1ccccc1-2 | – | · | · | · | – | ·
Cc1ccc(NC(=O)c2c(C(F)(F)F)nn(C)c2SCc2ccc(Cl)cc2)cc1C | – | – | – | – | – | –
COc1ccc(CCNC(=O)CSc2ccccn2)cc1 | – | – | – | – | – | –
NC(=O)c1cc(S(=O)(=O)N2CCN(c3cccc(Cl)c3)CC2)cs1 | · | – | – | – | · | –
Cc1ccc2oc(C(=O)NCc3ccc4c(c3)OCO4)c(C)c2c1 | – | – | – | – | – | –
COc1ccc([C@H]2/C=C\CN(S(=O)(=O)c3cccc4cccnc34)[C@@H](C)C(=O)N2Cc2ccc(F)cc2)cc1 | – | – | 69.9 | – | · | ·
CCC(C)Nc1nc(N)c([N+](=O)[O-])c(NC2CCCCC2)n1 (centres undefined) | · | – | – | – | · | –
COc1ccc(/C=N/NC(=S)Nc2ccccc2)cc1COc1ccc(F)cc1 | – | – | – | – | – | –
O=C(O)Cn1c(SCCOc2ccccc2F)nc2ccccc21 | – | – | – | – | – | –
S=c1nc2ccccc2c2nc(-c3ccccc3)[nH]n12 | · | – | 65 | – | – | –
C=CCn1c(CCNC(=O)c2cccs2)nnc1SCC(=O)Nc1cccc(C(C)=O)c1 | – | – | – | – | – | –
